Legend:
[1] = Tested for maximum plasma concentration in mice; format: ADME, organism-based; conditions: mouse
Summary of the method: (§1)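 Mice dosed orally by gavage at 25 mg/kg. Vehicle was usually 20% 0.1 N NaOH/80% 0.5% methylcellulose, and in two cases 20% 0.1 N NaOH/80% PEG 400. Plasma Cmax and AUC measured; AUC not determined where Cmax was too low.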

[2] = Half-life period in rat; format: ADME, organism-based; conditions: in vivo
Summary of the method: (§2)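 Rats given 10 mg/kg orally in NaOH solution buffered to pH 7.4. Plasma Cmax, T1/2 and AUC determined.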

[3] = AUC value in mice; format: ADME, organism-based; conditions: mouse, plasma; summary of the method: as §1
[4] = AUC value in rat; format: ADME; conditions: plasma; summary of the method: as §2
[5] = Tested for maximum plasma concentration in rats; format: ADME, organism-based; conditions: rat; summary of the method: as §2
[6] = (§3) Concentration which elicits cytotoxicity in 50% of uninfected human lymphocyte derived CEM cells; format: cell-based, CCRF-CEM; conditions: uninfected CCRF-CEM cells, read-out: TC50 (the source's name)
Summary of the method: (§4)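 Cytotoxicity measured in uninfected human lymphocyte-derived CEM cells by XTT protocol.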

[7] = target: T1, Human immunodeficiency virus type 1 protease (Human immunodeficiency virus 1, UniProt Q72874); assay: Tested for binding affinity against HIV protease
[8] = system: Human immunodeficiency virus 1; assay: Effective concentration at which 50% of the HIV-IIIB-infected human lymphocyte-derived CEM cells protected from HIV-1 infection
[9] = Effective concentration required for antiviral activity against HIV-1 1002-60 in PBMC cells; format: functional, cell-based; conditions: Homo sapiens
Summary of the method: (§5)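 PBMC cells infected with HIV-1 clinical isolates, using an XTT cytopathic assay similar to the CEM assay. EC50 read as protection from viral cytopathic effect.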

[10] = Effective concentration required for antiviral activity against HIV-1 1026-60 in PBMC cells; format: functional, cell-based; conditions: Homo sapiens; summary of the method: as §5
[11] = Effective concentration required for antiviral activity against HIV-1 144-44 in PBMC cells; format: functional, cell-based; conditions: Homo sapiens; summary of the method: as §5
[12] = Effective concentration required for antiviral activity against HIV-1 RoJo in PBMC cells; format: functional, cell-based; conditions: Homo sapiens; summary of the method: as §5
[13] = Effective concentration required for antiviral activity against HIV-1 SLKA in PBMC cells; format: functional, cell-based; conditions: Homo sapiens; summary of the method: as §5
[14] = Effective concentration required for antiviral activity against HIV-1 TEKI in PBMC cells; format: functional, cell-based; conditions: Homo sapiens; summary of the method: as §5
[15] = Effective concentration required for antiviral activity against HIV-1 WeJo in PBMC cells; format: functional, cell-based; conditions: Homo sapiens; summary of the method: as §5
[16] = Tested for cytotoxic activity against HIV-1 1002-60 in PBMC cells; format: cell-based; conditions: human, read-out: TC50 (the source's name)
[17] = Tested for cytotoxic activity against HIV-1 1026-60 in PBMC cells; format: cell-based; conditions: human, read-out: TC50 (the source's name)
[18] = Tested for cytotoxic activity against HIV-1 144-44 in PBMC cells; format: cell-based; conditions: human, pooled result: one value given for 5 cell lines, strains, targets or settings, read-out: TC50 (the source's name)
[19] = target: T1, Human immunodeficiency virus type 1 protease; assay: Tested for binding affinity against protease
[20] = target: T1, Human immunodeficiency virus type 1 protease; assay: Activity of potent nonpeptidic inhibitor against protease
Summary of the method: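 Incubated with 40 µM His-Lys-Ala-Arg-Val-Leu-(p-NO₂-Phe)-Glu-Ala-Nle-Ser-NH₂ in 1.0% DMSO, pH 6.2 MES buffer (DTT, NaCl, EDTA, PEG 8000) for 60 min at 37 °C, then TFA quench. Substrate and product separated by reverse-phase HPLC, read at 220 nm. % control = conversion with inhibitor / conversion without × 100; IC50 derived.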

[21] = system: CCRF-CEM; assay: as §3; format: cell-based; conditions: ccrf-cem, read-out: TC50 (the source's name); summary of the method: as §4
[22] = target: T2, CYP2C9 (Homo sapiens, UniProt P11712); assay: Residual activity of cytochrome P450 at 10 uM
T2 sequence (P11712 whole entry): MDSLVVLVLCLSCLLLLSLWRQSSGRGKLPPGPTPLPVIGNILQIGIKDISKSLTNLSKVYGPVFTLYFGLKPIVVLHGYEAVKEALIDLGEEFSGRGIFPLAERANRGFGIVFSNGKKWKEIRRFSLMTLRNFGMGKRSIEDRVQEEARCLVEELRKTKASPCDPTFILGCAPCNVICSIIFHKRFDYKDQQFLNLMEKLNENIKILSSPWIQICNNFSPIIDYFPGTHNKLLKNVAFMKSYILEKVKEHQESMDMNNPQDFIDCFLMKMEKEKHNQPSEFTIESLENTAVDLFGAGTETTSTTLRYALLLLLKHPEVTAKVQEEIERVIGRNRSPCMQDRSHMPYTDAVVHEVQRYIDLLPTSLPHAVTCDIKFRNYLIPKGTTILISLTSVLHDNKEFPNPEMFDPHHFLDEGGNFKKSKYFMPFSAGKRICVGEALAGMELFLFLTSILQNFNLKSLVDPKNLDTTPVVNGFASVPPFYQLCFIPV

[23] = target: T3, CYP3A4 (Homo sapiens, UniProt P08684); assay: Residual activity of cytochrome P4503A4 at 1 uM
T3 sequence (P08684 whole entry): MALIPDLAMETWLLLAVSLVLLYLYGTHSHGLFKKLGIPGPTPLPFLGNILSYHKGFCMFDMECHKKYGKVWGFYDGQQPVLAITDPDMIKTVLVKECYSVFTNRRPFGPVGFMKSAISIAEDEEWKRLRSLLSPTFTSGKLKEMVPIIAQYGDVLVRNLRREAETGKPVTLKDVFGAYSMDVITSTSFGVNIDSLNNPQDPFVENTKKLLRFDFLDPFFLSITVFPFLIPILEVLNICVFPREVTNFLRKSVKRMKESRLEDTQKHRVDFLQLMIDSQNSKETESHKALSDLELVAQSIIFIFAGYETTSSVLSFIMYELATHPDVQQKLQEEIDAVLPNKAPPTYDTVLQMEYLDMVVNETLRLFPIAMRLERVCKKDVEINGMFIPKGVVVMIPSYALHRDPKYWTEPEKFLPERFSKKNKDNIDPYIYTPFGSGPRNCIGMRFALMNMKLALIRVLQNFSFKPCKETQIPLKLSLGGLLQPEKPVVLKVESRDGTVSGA

[24] = target: T2, CYP2C9; assay: Residual activity of cytochrome P450 2C9 at 1 uM
[25] = target: T3, CYP3A4; assay: Residual activity of cytochrome P4503A4 at 10 uM
[26] = target: T3, CYP3A4; assay: Residual activity of cytochrome P4503A4 at 100 uM
[27] = Human immunodeficiency virus 1, CCRF-CEM

Row | SMILES | Cmax [1] [µM] | AUC [3] [ng·h/mL] | CC50 [6] [nM] | Ki [7] [nM] | EC50 [8, 27] [nM] | IC50 [20] [nM] | also measured
1 | Cc1cc(SC2=C(O)O[C@](CCc3ccccc3)(C(C)C)CC2=O)c(C(C)(C)C)cc1NS(=O)(=O)c1ccc(C(F)(F)F)cn1 | 9.2 | 22000 | 65000 | 0.31 | 450 |  | half-life [2]: 2.3 h; AUC [4]: 6700 ng·h/mL; Cmax [5]: 3.5 µM
2 | Cc1cc(SC2=C(O)O[C@](CCc3ccc(O)cc3)(C(C)C)CC2=O)c(C(C)(C)C)cc1OS(C)(=O)=O | 6.54 | 5400 | 80000 | 0.03 | 530 |  | half-life [2]: 0.94 h; AUC [4]: 5390 ng·h/mL; Cmax [5]: 6.54 µM
3 | Cc1cc(SC2=C(O)OC(CCc3ccccc3)(C(C)C)CC2=O)c(C(C)(C)C)cc1NS(=O)(=O)c1ccc(C(F)(F)F)cn1 (configuration not stated) |  |  | 66000 | 1.04 | 600 |  | EC50 [9]: 610 nM; EC50 [10]: 270 nM; EC50 [11]: 260 nM; EC50 [12]: 680 nM; EC50 [13]: 710 nM; EC50 [14]: 810 nM; EC50 [15]: 690 nM; CC50 [16]: > 100000 nM; CC50 [17]: > 100000 nM; CC50 [18]: > 100000 nM
4 | Cc1cc(SC2=C(O)OC(CCc3ccccc3)(C(C)C)CC2=O)c(C(C)(C)C)cc1NS(=O)(=O)c1ccc(C(F)(F)F)cc1 (configuration not stated) |  |  | 24000 |  | 700 |  | Ki [19]: 27 nM
5 | Cc1cc(SC2=C(O)OC(CCc3ccc(O)cc3)(C(C)C)CC2=O)c(C(C)(C)C)cc1NS(=O)(=O)c1ccc(C#N)cc1 (configuration not stated) |  |  | 85000 | 0.41 | 1600 | 2.2 | 
6 | CCNS(=O)(=O)Oc1cc(C(C)(C)C)c(SC2=C(O)OC(CCc3ccccc3)(C(C)C)CC2=O)cc1C (configuration not stated) | 0.62 |  | 67000 |  | 800 |  | 
7 | Cc1cc(SC2=C(O)OC(CCc3ccc(O)cc3)(C(C)C)CC2=O)c(C(C)(C)C)cc1NS(=O)(=O)c1ccc(C(F)(F)F)cn1 (configuration not stated) | 1.27 | 980 | 68000 |  | 4300 |  | 
8 | Cc1cc(SC2=C(O)O[C@](CCc3ccc(O)cc3)(C(C)C)CC2=O)c(C(C)(C)C)cc1N (stereo in doubt; 1R) |  |  |  |  |  |  | CC50 [21]: 215000 nM; EC50 ([8]; ccrf-cem): 91000 nM
9 | Cc1cc(SC2=C(O)OC(CCc3ccc(O)cc3)(C(C)C)CC2=O)c(C(C)(C)C)cc1OS(=O)(=O)c1ccc(C#N)cc1 (configuration not stated) |  |  | 67000 |  | 600 | 4.5 | residual activity at 10 µM [22]: 18.1%; residual activity at 1 µM [23]: 79%; residual activity at 1 µM [24]: 83.5%; residual activity at 10 µM [25]: 34.6%; residual activity at 100 µM [26]: 6.86%
10 | Cc1cc(SC2=C(O)OC(CCc3ccccc3)(C(C)C)CC2=O)c(C(C)(C)C)cc1NS(=O)(=O)c1ccccn1 (configuration not stated) | 1.14 |  | 67000 |  | 700 | 3 | 
